# Hits are enriched below; roughly 0.66% of the tested compounds scored in any of these assays.
# BAP1 inh: inhibitors of BAP1 deubiquitinase, primary screen, biochemical, Ub-AMC fluorescence, kinetic | Ubiquitin carboxyl-terminal hydrolase BAP1 (Homo sapiens), Q92560 | recombinant BAP1, Ub-AMC hydrolysis fluorescence kinetic; hits give low values | calls only at 20 µM | actives 0.48% (n = 72,000) | AID 436, 2006;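 active means activity remaining at or below 50% of control, provided the compound also passes the data quality filters; inactive means the rest, including low values that fail the filters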;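 further: 100% = DMSO wells rate and 0% = substrate alone blank rate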
# Target sequence (Q92560 whole entry, looked up): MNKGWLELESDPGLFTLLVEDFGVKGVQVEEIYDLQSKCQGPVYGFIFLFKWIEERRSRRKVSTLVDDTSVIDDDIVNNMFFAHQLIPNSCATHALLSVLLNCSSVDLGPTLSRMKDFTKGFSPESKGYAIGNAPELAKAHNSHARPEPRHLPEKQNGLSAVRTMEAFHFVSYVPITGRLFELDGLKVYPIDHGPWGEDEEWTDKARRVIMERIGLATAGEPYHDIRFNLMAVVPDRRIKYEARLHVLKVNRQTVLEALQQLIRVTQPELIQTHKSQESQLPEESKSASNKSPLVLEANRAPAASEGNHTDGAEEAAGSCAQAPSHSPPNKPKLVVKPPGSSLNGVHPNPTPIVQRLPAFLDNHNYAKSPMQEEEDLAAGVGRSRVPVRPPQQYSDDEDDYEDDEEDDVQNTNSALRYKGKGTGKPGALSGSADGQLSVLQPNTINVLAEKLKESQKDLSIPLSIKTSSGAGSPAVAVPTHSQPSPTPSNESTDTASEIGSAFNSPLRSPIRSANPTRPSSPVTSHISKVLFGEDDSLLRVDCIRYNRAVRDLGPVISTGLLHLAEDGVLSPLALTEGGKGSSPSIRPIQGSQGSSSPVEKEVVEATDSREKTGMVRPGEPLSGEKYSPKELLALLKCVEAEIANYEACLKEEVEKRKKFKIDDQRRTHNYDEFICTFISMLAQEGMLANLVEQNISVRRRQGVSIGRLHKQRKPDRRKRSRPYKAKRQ
# Ec RNAP inh: E. coli RNAP inhibitors, biochemical | AID 559, 2006 | actives 0.2% (n = 62,000) | E. coli RNA polymerase, fluorescence transcription assay | inhibition, %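 (tested at 10 µM)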; in the data active means inhibition above about 20%;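 further: 0% = enzyme without compound and 100% = no enzyme blank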
# AP ELISA ortho: alternative complement pathway inhibitors, primary screen, biochemical, ELISA, human serum, orthogonally pooled compounds. actives 0.08% (n = 62,000). inhibition, % at 5 µM. LPS-coated ELISA, C3 deposition; tested in compound mixtures;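 active means inhibition above 30% in each of the two pooled mixtures holding the compound, so the lower value exceeds 30%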;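 further: 0% = serum in Mg-EGTA without compound and 100% = EDTA serum blank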
#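 Test system – human serum alternative complement pathway, C3 deposition on LPS-coated wells · Buffer or medium – diluted human serum in Mg2+-EGTA GVB++ · Compound dosing – 5 µM each compound, pools of ten, 50 µM per pool · Schedule – 1 h serum-compound exposure at 37 °C · Measured by – Anti-C3 ELISA, OD 450 nm · Read-out basis – percent inhibition of C3 deposition onto LPS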
# BAP1 inh conf: BAP1 deubiquitinase inhibitors, hit retest, confirmation, orthogonal assay, biochemical, Ub-ethyl ester substrate, HPLC readout. shares compounds with BAP1 inh. purified BAP1, Ub-ethyl ester hydrolysis; hits give low values. % of control activity, % at 20 µM. actives 8% (n = 310);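 active means percent of control activity at or below 60%; inconclusive means HPLC trace unusable from injection failure or solvent front hiding peaks; inactive means the rest, plus ubiquitin peak ratio over a set limit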
# The depositor's hits bear a star; i = inactive; ? = inconclusive; . = not tested or not shown; + = active, no number.
SMILES,BAP1 inh,Ec RNAP inh,AP ELISA ortho,BAP1 inh conf
CC(=O)Oc1ccc(-c2nc3ccc(C)cc3s2)cc1,i,.,.,.
O=c1oc2cc(OCc3ccccc3F)ccc2c2c1CCCC2,i,.,.,.
COc1cccc(CN(Cc2ccco2)C(c2ccc(F)cc2)c2nnnn2C(C)(C)C)c1 (stereo not given),+,7,-11,71
O=C(Nc1ccccc1NC(=O)NC1CCCCC1)NC1CCCCC1,+,6,6,104
N#Cc1c(N=Cc2ccccc2)oc(-c2ccccc2)c1-c1ccccc1,i,.,.,.
CCOC(=O)CSc1nc2c(c(=O)n1C)C1(CCCC1)Cc1ccccc1-2,i,.,.,.
Nc1c(C(=O)c2ccc(Br)s2)oc2ccccc12,+,7,6,81
COc1ccc(S(=O)(=O)N(C)CC(=O)N2CCOCC2)cc1,i,11,-1,.
O=C(CSc1nnc(C2CC2)n1Cc1ccccc1)c1cc2ccccc2o1,+,4,12,91
O=C(O)c1cccc(N2C(=O)c3ccc(C(=O)c4ccc5c(c4)C(=O)N(c4cccc(C(=O)O)c4)C5=O)cc3C2=O)c1,i,.,.,.
Cc1cc2c(C)cc(=O)oc2c2c1NCCC2,i,-25,15,.
Cc1oc(C)c2c(=O)ccc3c(c12)OC(N)=C(C#N)C3c1ccccc1 (stereo not given),i,5,24,.
N#Cc1c(NC(=O)CSc2ncn(-c3ccccc3)n2)sc2c1CCCC2,.,8,-11,.
N#C/C(=C\c1ccc[nH]1)Sc1nc2ccccc2s1,+,1,5,86
COc1ccc2cc(CN(CCc3ccccc3)Cc3nnnn3Cc3ccco3)c(=O)[nH]c2c1,.,7,14,.
CC1(C)Cc2c(C#N)c(SCc3ccccc3)nc(N3CCOCC3)c2CO1,+,8,28,121
CCc1cc2cc3c(cc2nc1SCC(=O)N1CCN(C(=O)c2ccco2)CC1)OCO3,i,6,-10,.
CCOC(=O)c1cnc(SCC(=O)Nc2sc(C)c(C)c2C#N)nc1N,+,8,17,31*
COc1ccccc1NC(=O)c1nc[nH]c1C(=O)Nc1ccccc1OC,.,0,1,.
COc1ccc(CNC(=O)COc2ccc(S(=O)(=O)NC(C)C)cc2)cc1,i,11,3,.
Cc1cc(-c2nn3c(-c4ccccc4)nnc3s2)c2ccccc2n1,i,10,31,.
Cc1ccccc1OCCSc1nc2ccccc2n1CCO,i,.,.,.
Cc1ccc(N2C(=O)[C@@H]3[C@H](C2=O)C2c4ccccc4C=CN2[C@@H]3C(=O)c2ccco2)c(C)c1 (stereo not given in full),+,9,8,118
COc1ccc(NC(=O)Cn2nnc(-c3ccccc3F)n2)cc1,i,12,-2,.
CCCCOc1ccc(C(=O)Nc2nc3ccc(Cl)cc3s2)cc1,i,.,.,.
SMILES,BAP1 inh,Ec RNAP inh,AP ELISA ortho,BAP1 inh conf
CCc1c(C)[nH]n2cnnc2c1=O,i,.,.,.
COc1ccc(C)cc1NC(=O)CN1CCN(S(=O)(=O)c2ccc(C(C)C)cc2)CC1,+,9,5,111
O=C(Nc1nc2ccc(Br)cc2s1)c1ccc(Cl)cc1,i,.,.,.
Cc1cccc2cc(CN(Cc3cccs3)C3(c4nnnn4C4CCCC4)CCCC3)c(=O)[nH]c12,+,2,9,74
CC1CCCN(S(=O)(=O)c2ccc(NC(=O)Cn3nnc(-c4ccccc4F)n3)cc2)C1 (stereo not given),+,3,-9,26*
COc1ccc(C(=O)Nc2cccc3c2C(=O)c2ccccc2C3=O)cc1,i,.,.,.
O=C(Nc1ccccc1)C1=C(O)CC(c2ccoc2)CC1=Nc1ccccc1 (stereo not given),+,9,4,?
CN(C)c1nc(N)nc(CSc2nc3cc(Cl)ccc3o2)n1,.,3,19,.
CC(C)(C)n1nnnc1C(c1cccnc1)N1CCN(C(=O)c2ccco2)CC1 (stereo not given),i,8,3,.
CCOc1ccc2cc(C(=O)Nc3ccc(C)cc3)c(=O)oc2c1,i,.,.,.
Cc1ccc(SCc2c(C#N)c3ccccc3n2C)cc1,i,7,1,.
CCCCCCCCCCCCCCSCC(=O)O,+,.,.,.
CCOC(=O)C(C(C)=O)c1c(Br)c(O)c(O)c2c(C(=O)c3ccc(C)cc3)coc12 (stereo not given),+,18,-2,68
Cc1ccc(C)c(C(=O)n2cnnc2N)c1,i,-7,34*,.
CCOC(=O)c1sc(NC(=O)c2ccc(Oc3ccccc3)cc2)nc1C,i,.,.,.
O=C(OCC#CCSc1nnc(-c2ccccc2)o1)c1ccco1,i,-4,18,.
O=[N+]([O-])c1cccc(C2SCCN2S(=O)(=O)c2ccc(Br)cc2)c1 (stereo not given),i,.,.,.
CCOc1cccc2sc(NC(=O)c3ccc(Br)s3)nc12,+,10,13,81
CCCCc1ccc(NC(=O)COc2cccc(Cl)c2)cc1,i,.,.,.
Cc1c(Cl)cccc1NC(=O)NC1CCCCC1,i,-4,3,.
CC1CCC/C(=C\Nc2ccc(O)cc2)C1=O (stereo not given),+,4,13,91
CCOC(=O)c1oc2ccc(S(=O)(=O)n3nc(-c4ccc(OC)cc4)cc3N)cc2c1C,+,2,20,75
CCOC(=O)/C(C#N)=C1/C=C(C)NC(c2ccccc2O)=N1,i,.,-15,.
Cc1coc(NC(=O)CSc2nc(-c3ccncc3)cc(C(F)(F)F)c2C#N)n1,i,9,5,.
C=CCn1c(SCC(=O)Nc2ccc(C(=O)OCC)cc2)nnc1-c1cccs1,i,10,1,.
SMILES,BAP1 inh,Ec RNAP inh,AP ELISA ortho,BAP1 inh conf
CCc1cc(C(=O)Cc2cnn(-c3ccccc3)c2)c(O)cc1O,+,0,15,129
O=C(CC1Nc2ccccc2NC1=O)NC1CCCCC1 (stereo not given),i,5,6,.
CCCSc1nnc2c(n1)OC(C=Cc1ccc([N+](=O)[O-])o1)Nc1ccccc1-2 (stereo not given),i,.,.,.
CC(=O)c1cccc(NC(=O)COc2ccc(Cl)c(C)c2)c1,i,.,.,.
Cc1sc(N=Cc2ccc(O)cc2)c(C#N)c1C,i,.,.,.
COc1ccc(OC)c(C2CC(=O)N3CN(c4cccc(Cl)c4C)CSC3=C2C#N)c1 (stereo not given),+,8,-14,104
O=C(CN1C(=O)NC2(CCCC2)C1=O)N1CCN(C(=O)c2ccco2)CC1,i,5,6,.

# High-throughput results deposited in PubChem BioAssay by several laboratories.
